Measurements as given in the M2OR odorant receptor database.
Positions count from the first letter of the chain named.

Legend:
Conditions in all cases: stereoisomer not certain
OR5DG A156T = tested on: T1, OR5DG A156T
T1 sequence (whole entry): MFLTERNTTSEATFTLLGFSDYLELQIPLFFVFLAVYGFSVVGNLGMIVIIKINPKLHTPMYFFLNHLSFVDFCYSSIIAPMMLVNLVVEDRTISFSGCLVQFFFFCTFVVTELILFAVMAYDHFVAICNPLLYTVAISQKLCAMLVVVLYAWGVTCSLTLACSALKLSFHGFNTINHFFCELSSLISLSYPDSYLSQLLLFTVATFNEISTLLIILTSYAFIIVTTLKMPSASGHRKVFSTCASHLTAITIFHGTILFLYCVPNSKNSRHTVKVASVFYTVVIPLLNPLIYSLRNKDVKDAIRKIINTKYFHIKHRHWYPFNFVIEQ
In short: (§1)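 Assay methods differ from source to source, frequently being transient luciferase assays in mammalian cell lines. For each receptor–molecule pair, the label responsive (active) applies when the original authors judged the measured signal statistically different from baseline, and non-responsive (inactive) applies otherwise.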

OR5DI = tested on: T2, OR5DI
T2 sequence (whole entry): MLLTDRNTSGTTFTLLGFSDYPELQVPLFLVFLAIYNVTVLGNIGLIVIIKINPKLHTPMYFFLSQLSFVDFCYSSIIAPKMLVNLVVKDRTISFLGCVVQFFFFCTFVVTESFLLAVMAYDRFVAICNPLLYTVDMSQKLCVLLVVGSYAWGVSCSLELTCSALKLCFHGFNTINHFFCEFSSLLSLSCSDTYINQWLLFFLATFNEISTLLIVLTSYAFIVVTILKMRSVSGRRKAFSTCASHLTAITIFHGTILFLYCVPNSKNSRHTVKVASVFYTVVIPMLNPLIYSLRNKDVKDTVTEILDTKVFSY
In short: as §1

OR5F1 (Homo sapiens) = target: T3, OR5F1 (Homo sapiens) (UniProt O95221)
T3 sequence (whole entry): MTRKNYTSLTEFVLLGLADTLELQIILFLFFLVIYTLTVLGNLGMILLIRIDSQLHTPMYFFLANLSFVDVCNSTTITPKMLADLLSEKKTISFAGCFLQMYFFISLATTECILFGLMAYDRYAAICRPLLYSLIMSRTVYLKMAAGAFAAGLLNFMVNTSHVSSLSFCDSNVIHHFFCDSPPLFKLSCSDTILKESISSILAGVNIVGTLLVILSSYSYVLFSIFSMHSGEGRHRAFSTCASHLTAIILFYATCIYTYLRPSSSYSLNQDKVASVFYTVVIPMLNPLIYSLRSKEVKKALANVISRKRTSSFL
In short: as §1

OR5F1 = tested on: T4, OR5F1
T4 sequence (whole entry): T3 sequence (whole entry) with S294N
In short: as §1

OR5H1 (Homo sapiens) = target: T5, OR5H1 (Homo sapiens) (UniProt A6NKK0)
T5 sequence (whole entry): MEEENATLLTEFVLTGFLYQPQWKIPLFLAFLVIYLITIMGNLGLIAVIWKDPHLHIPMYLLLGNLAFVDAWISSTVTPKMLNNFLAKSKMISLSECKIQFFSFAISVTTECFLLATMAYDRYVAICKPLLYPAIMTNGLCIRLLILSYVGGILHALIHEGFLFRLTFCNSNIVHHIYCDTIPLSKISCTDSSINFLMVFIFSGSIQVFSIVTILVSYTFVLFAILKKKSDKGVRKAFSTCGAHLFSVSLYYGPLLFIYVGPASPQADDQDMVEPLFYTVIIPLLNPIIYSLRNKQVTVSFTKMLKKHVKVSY
In short: as §1

OR5H1 F17L A30T H56Q = tested on: T6, OR5H1 F17L A30T H56Q
T6 sequence (whole entry): T5 sequence (whole entry) with F17L, A30T, H56Q
In short: as §1

OR5H14 (Homo sapiens) = target: T7, OR5H14 (Homo sapiens) (UniProt A6NHG9)
T7 sequence (whole entry): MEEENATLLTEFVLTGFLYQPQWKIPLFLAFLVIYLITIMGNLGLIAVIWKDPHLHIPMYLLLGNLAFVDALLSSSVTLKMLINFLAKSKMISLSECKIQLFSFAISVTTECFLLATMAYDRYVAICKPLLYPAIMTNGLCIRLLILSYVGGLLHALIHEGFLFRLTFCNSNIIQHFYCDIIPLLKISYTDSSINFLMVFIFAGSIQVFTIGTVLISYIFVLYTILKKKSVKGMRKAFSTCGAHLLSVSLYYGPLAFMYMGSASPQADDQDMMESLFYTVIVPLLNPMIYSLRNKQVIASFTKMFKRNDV
In short: as §1

OR5H15 (Homo sapiens) = target: T8, OR5H15 (Homo sapiens) (UniProt A6NDH6)
T8 sequence (whole entry): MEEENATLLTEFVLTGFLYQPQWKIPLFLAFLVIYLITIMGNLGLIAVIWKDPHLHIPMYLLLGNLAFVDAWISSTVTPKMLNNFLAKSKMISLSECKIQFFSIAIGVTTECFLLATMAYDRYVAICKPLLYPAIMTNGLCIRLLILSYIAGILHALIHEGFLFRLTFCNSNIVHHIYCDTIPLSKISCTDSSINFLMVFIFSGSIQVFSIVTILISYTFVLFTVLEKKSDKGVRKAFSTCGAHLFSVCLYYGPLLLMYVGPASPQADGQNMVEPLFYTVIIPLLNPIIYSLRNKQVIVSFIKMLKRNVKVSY
In short: as §1

OR5G3 (Homo sapiens) = OR5G3 (Homo sapiens) (UniProt P0C626)
In short: as §1

OR5H1 T181N = tested on: T9, OR5H1 T181N
T9 sequence (whole entry): T5 sequence (whole entry) with T181N
In short: as §1

Measured: odorant receptor agonist call

Sequence of OR5G3 (Homo sapiens) (P0C626 whole entry): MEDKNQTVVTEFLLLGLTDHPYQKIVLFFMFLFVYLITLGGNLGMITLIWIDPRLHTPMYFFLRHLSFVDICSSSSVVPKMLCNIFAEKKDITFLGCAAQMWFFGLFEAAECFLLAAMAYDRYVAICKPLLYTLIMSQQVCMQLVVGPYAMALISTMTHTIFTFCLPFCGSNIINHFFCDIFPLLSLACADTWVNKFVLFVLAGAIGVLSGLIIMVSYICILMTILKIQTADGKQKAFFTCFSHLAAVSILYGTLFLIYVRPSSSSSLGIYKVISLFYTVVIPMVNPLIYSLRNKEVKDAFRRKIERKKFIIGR

CCCCCCC=CCCC=O
not listed: OR5G3 (Homo sapiens) | OR5H1 T181N
inactive: all other assays above

CC1CCCCCCCCCCCCC(=O)C1 (centres undefined)
inactive: OR5F1 (Homo sapiens) | OR5G3 (Homo sapiens) | OR5H14 (Homo sapiens) | OR5H15 (Homo sapiens)

CC1=NC(C)C(C)S1 (centres undefined)
not listed: OR5G3 (Homo sapiens)
inactive: all other assays above

CC1=C(O)C(=O)C(C)O1 (centres undefined)
not listed: OR5G3 (Homo sapiens)
inactive: all other assays above

CCCCCC(=O)C(C)C(C)=O (centres undefined)
inactive: OR5F1 (Homo sapiens) | OR5H1 (Homo sapiens) | OR5H14 (Homo sapiens) | OR5H15 (Homo sapiens)

CCCCCC(S)C(C)CO (centres undefined)
inactive: OR5F1 (Homo sapiens) | OR5H1 (Homo sapiens) | OR5H14 (Homo sapiens) | OR5H15 (Homo sapiens)

CC1=C(O)C(=O)OC1C (centres undefined)
not listed: OR5G3 (Homo sapiens)
inactive: all other assays above

CCC1OC(C)=C(O)C1=O (centres undefined)
not listed: OR5G3 (Homo sapiens)
inactive: all other assays above

CC(CO)CS (centres undefined)
inactive: OR5F1 (Homo sapiens) | OR5H1 (Homo sapiens) | OR5H14 (Homo sapiens) | OR5H15 (Homo sapiens)

CCCCC(S)C(C)CO (centres undefined)
inactive: OR5F1 (Homo sapiens) | OR5H1 (Homo sapiens) | OR5H14 (Homo sapiens) | OR5H15 (Homo sapiens)

CC(=O)c1c(C)c([N+](=O)[O-])c(C(C)(C)C)c([N+](=O)[O-])c1C
inactive: OR5F1 (Homo sapiens) | OR5G3 (Homo sapiens) | OR5H14 (Homo sapiens) | OR5H15 (Homo sapiens)

CCC(S)C(C)CO (centres undefined)
inactive: OR5F1 (Homo sapiens) | OR5H1 (Homo sapiens) | OR5H14 (Homo sapiens) | OR5H15 (Homo sapiens)

CCC1OC(=O)C(O)=C1C (centres undefined)
not listed: OR5G3 (Homo sapiens)
inactive: all other assays above

Cc1cnc(C)c(C)n1
not listed: OR5G3 (Homo sapiens)
inactive: all other assays above

CCCC(S)CCOC(C)=O (centres undefined)
not listed: OR5G3 (Homo sapiens)
inactive: all other assays above
